# KCNQ1 act – human KCNQ1 channel potentiation or activation. B-score at 10 µM. 310,000 tested, 0.35% active. AID 2648. CHO-K1 KCNQ1, thallium flux FluxOR fluorescence; hits give high values. P51787;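 active means fluorescence ratio B-score, a plate-corrected score, at least three library SD, with initial intensity B-score within 5 SD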
#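 Assay system: stable KCNQ1 CHO-K1 line; medium: assay buffer, equal DMSO in all wells; timing: 90 min dye loading and 20 min compound exposure, both at room temperature; technique: kinetic FluxOR thallium fluorescence, 10-s 1-Hz baseline, 110-s post-stimulus read; read-out basis: B score of baseline-normalized fluorescence ratio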
# KCNQ1 inh – blocks the human KCNQ1 potassium channel. P51787. CHO-K1 KCNQ1, FluxOR thallium flux fluorescence; hits give high values. B-score at 10 µM. 310,000 tested, 1.3% active;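 active means compounds whose thallium flux B-score, printed positive for inhibition, exceeds three library SD while starting fluorescence stays within three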;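 further: channel opened by potassium depolarization with thallium stimulus after 20 min compound exposure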
# hERG rescue – hERG (human) protection from proarrhythmic block. activation (rescue from dofetilide block), less the hit threshold, % at 10 µM. Q12809. CHO-hERG, FluxOR thallium flux, dofetilide IC70 present. 310,000 tested, 0.51% active;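 active means activation above the mean of controls blocked by dofetilide plus 5 SD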;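 further: thallium influx through hERG after potassium depolarization seen as dye fluorescence rise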
# KCNK3 block – human KCNK3 channel inhibition, primary screen | B-score at 10 µM | 340,000 tested, 0.84% active | O14649 | AID 602410 | CHO-KCNK3 thallium flux, FluxOR fluorescence; hits give low values;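 active means B-score under library mean minus 4 SD, starting fluorescence ratio at most library mean plus 5 SD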;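 further: more negative B-score means stronger inhibition of thallium flux through KCNK3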
# Target sequence (O14649 whole entry, looked up): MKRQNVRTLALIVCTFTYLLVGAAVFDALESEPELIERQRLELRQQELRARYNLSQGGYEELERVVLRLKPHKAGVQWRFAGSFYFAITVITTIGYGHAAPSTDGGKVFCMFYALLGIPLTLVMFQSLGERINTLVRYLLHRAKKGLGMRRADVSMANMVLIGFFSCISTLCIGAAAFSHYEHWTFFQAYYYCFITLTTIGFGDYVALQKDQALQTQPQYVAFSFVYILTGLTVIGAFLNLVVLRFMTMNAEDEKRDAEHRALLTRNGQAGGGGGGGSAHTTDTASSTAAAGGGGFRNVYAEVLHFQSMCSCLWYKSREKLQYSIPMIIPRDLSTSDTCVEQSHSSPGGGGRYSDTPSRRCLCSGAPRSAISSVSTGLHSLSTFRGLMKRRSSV
# Kir21 block – Kir2.1 (mouse) channel inhibition | P35561 | HEK293-Kir2.1, FluxOR thallium flux fluorescence; hits give low values | B-score at 10 µM | 310,000 tested, 0.85% active;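 active means fluorescence ratio B-score at or below minus 3 SD of library scores, with starting-brightness B-score within 2 SD, cut at about -4.2 in these data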;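 further: channel flux triggered by added potassium and thallium sulfate stimulus; B-score of peak minus minimum fluorescence over baseline after thallium stimulus; more negative B-score means stronger Kir2.1 block with less thallium influx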
# KCNK9 block – blocks the human KCNK9 two-pore domain potassium channel; Q9NPC2; HEK293 KCNK9, FluxOR thallium flux fluorescence; hits give low values; B-score at 10 µM; 310,000 tested, 1.2% active;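 active means ratio B-score over 3 SD below the library mean, with starting fluorescence within 5 SD of its mean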;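 further: negative B-score means less thallium flux so channel inhibition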
# KCNK9 block conf – human KCNK9 inhibitor confirmation. shares compounds with KCNK9 block. HEK293 KCNK9 cells, FluxOR thallium flux fluorescence. inhibition, % at 10 µM. 4,900 tested, 43% active. AID 492992;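 active means thallium signal inhibited by more than 5 SD of the compound-free buffer control wells, on both duplicate plates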;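 further: 0% = assay buffer control wells without compound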
# Kir2-1 spec – tests whether KCNK9 modulators also affect mouse Kir2.1. shares compounds with KCNK9 block. Kir2.1 cells, FluxOR thallium flux fluorescence. inhibition, % at 10 µM. 4,900 tested, 4% active. AID 492993;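 active means thallium signal drop more than 5 SD beyond the mean of the no-compound control wells, seen in both duplicate plates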;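 further: signal is fluorescence rise after thallium addition divided by baseline fluorescence; plate controls were assay buffer only for no effect and full block by chlorpromazine control for full effect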
# KCNK9 uninduced – second counter-screen for KCNK9 modulators: effect in non-induced cells | shares compounds with KCNK9 block | non-induced KCNK9-HEK293, FluxOR thallium flux | inhibition, % at 10 µM | 4,900 tested, 40% active | AID 492997;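 active means thallium signal drop beyond 5 SD of the untreated control mean, on both duplicate plates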;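 further: plate controls were buffer only IC0 wells for no effect and SID17386958 at its maximal inhibitory level for full effect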
# KCNK3 confirm – human KCNK3 channel inhibition, confirmation assay | 2,400 tested, 99% active | CHO-KCNK3 thallium flux, FluxOR fluorescence; 0% buffer, 100% carvedilol maximal block | ratio percent of control, % at 10 µM | shares compounds with KCNK3 block | AID 651638;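 active means ratio percent of control, averaged over triplicates, above buffer control mean plus 5 SD, cut at about 64% in these data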;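 further: ratio is the fluorescence rise from min to max over baseline after thallium stimulus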
# KCNK3 noninduced – activity in cells without induced KCNK3 expression. shares compounds with KCNK3 block. non-induced KCNK3 parental cells, FluxOR thallium flux; hits give low values. thallium flux ratio (lower = more inhibition) at 10 µM. 2,400 tested, 40% active. AID 651747;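 active means thallium flux ratio, averaged over three wells, more than 5 SD below the buffer control mean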;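 further: host cells are CHO cells without KCNK3 induction; ratio is peak minus trough fluorescence over baseline then normalized to buffer controls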
# The depositor's hits bear a star; i = inactive; . = not tested or not shown. Sampled rows, rich in hits. Any-hit rate of the full collection: about 3.8%.
SMILES,KCNQ1 act,KCNQ1 inh,hERG rescue,KCNK3 block,Kir21 block,KCNK9 block,KCNK9 block conf,Kir2-1 spec,KCNK9 uninduced,KCNK3 confirm,KCNK3 noninduced
Cc1ccc2c(COC(=O)C3=COCCO3)cc(=O)oc2c1,i,i,-11.1,i,0.27,i,.,.,.,.,.
CCN=C1S/C(=C\c2cc(OCC)c(O)cc2Br)C(=O)N1CC,i,i,-9.5,i,-0.12,i,.,.,.,.,.
Cc1c(C(C)(C)C)s/c(=N/S(=O)(=O)c2ccccc2)n1C,i,i,-2.6,i,-1.14,i,.,.,.,.,.
O=C(c1ccccc1)c1cccc(NC(=O)c2ccc(Br)o2)c1,i,i,-6.3,-9.73*,0.43,-9.15*,i,i,i,105.7*,i
Cc1nc(N2CCC(C)CC2)c2c(C)c(C(=O)Nc3cccc(C(F)(F)F)c3)sc2n1,i,13*,-8.8,-9.42*,1.37,i,i,i,30.5%*,126.0*,0.13*
Cc1cc(C)cc(C(=O)N(CCc2ccccc2)C2CC3CCC(C2)N3C)c1 (configuration not stated),i,i,-3.6,i,-0.95,i,i,i,i,.,.
CCc1ccc(OCC(=O)Nc2ccc(S(=O)(=O)N3CCCC3)cc2)c(Br)c1,i,i,-6.7,i,-0.01,i,.,.,.,.,.
CSc1nc(N2CCN(c3ccccc3Cl)CC2)c2ccccc2n1,i,i,-12.3,i,-0.71,-14.2*,59.5%*,i,33.5%*,104.0*,i
CCOc1ccccc1NC(=O)c1cccc2c1C(=O)N(C1CCCCC1)C2,i,i,-8.8,-10.8*,2.12,-9.08*,37.5%*,i,33.0%*,99.7*,i
Cn1nc(-c2ccccc2)c(C#N)c1Sc1cccc(Cl)c1,i,i,-9.6,-9.11*,-0.1,-10.7*,55.0%*,i,52.0%*,112.7*,0.15*
CCOc1ccc(NC(=O)N2CCC(c3nc4ccccc4o3)CC2)cc1,i,i,-1.5,i,-0.45,i,.,.,.,.,.
CCN(CC(=O)NC1CCS(=O)(=O)C1)C(C)C(=O)Nc1ccc(F)cc1 (configuration not stated),.,.,.,i,.,.,.,.,.,.,.
CCC1=C(OC(=O)N(CC)CC)N2C(=O)OC(=NCC3CC3)[C@]2(C)[C@H]2C1=CC[C@H]1C(=O)N(C)C(=O)[C@H]12,i,i,-0.6,i,-0.99,i,.,.,.,.,.
O=c1cc(N2CCCCC2)c(-c2ccccc2)nn1Cc1c(Cl)cccc1Cl,i,9*,-10.2,-8.78*,-0.08,-10.4*,52.0%*,i,25.0%*,98.3*,0.152*
CSc1ccccc1C(=O)NCC1CCCO1 (configuration not stated),i,i,-9.3,i,0.74,i,.,.,.,.,.
CC(=O)Nc1cccc(-c2cc(-c3c(Cl)cccc3Cl)no2)c1,i,i,-9.4,-14.8*,-0.08,-11.2*,53.5%*,i,39.0%*,109.0*,0.153*
COCCCNCCCOc1ccc(Cl)cc1Br,i,i,-20.9,i,-1.64,i,.,.,.,.,.
O=C(Nc1cccc(NC(=O)c2c(F)cccc2F)n1)c1c(F)cccc1F,8*,i,-13.4,-10.9*,0.54,-11*,50.0%*,i,30.0%*,101.0*,i
Cc1ccc(S(=O)(=O)NCc2csc(-c3cccs3)n2)cc1,i,i,-5.8,i,-1.43,i,.,.,.,.,.
Cc1onc(-c2ccccc2Cl)c1C(=O)NCCCc1ccccc1,i,i,-9.1,i,-3.02,i,.,.,.,.,.
COc1ccccc1C(=O)Nc1ccc(S(=O)(=O)N(C)c2ccccc2)cc1,i,i,-2.4,-9.27*,0.19,-9.13*,48.5%*,i,i,106.0*,i
Cc1cc(Br)ccc1NC(=O)CN(C)Cc1cccs1,i,i,-12.2,-9.02*,-1.57,-11.7*,43.0%*,i,28.0%*,100.3*,i
CS(=O)(=O)c1ccc(C(=O)Nc2ccc(N3CCOCC3)cc2)c(Cl)c1,i,i,-7.9,i,-0.19,i,.,.,.,.,.
CCc1cccc(CC)c1NC(=O)c1cccc(NC(=O)c2ccccc2)c1,i,i,-6.2,i,1.29,-8.6*,64.5%*,i,i,81.3*,i
COc1cc(C)ccc1OCC(=O)Nc1ccccc1N1CCOCC1,.,.,.,i,.,.,.,.,.,.,.
SMILES,KCNQ1 act,KCNQ1 inh,hERG rescue,KCNK3 block,Kir21 block,KCNK9 block,KCNK9 block conf,Kir2-1 spec,KCNK9 uninduced,KCNK3 confirm,KCNK3 noninduced
O=C(Nc1cccc(NC(=O)c2ccco2)c1)c1cccc(Br)c1,i,i,-9.0,-13.3*,0.77,-10.5*,59.0%*,i,i,100.0*,i
CCCc1nc(SCC(=O)c2ccc(OC)cc2)c2ccccc2n1,i,i,-8.2,-10.9*,-1.09,-18.6*,78.0%*,i,27.0%*,107.7*,0.158*
CCOC(=O)C(C)Sc1nc(-c2ccco2)cc(C(F)(F)F)c1C#N (configuration not stated),i,i,-27.9,-12.1*,-4.89,-15.7*,70.5%*,i,44.0%*,97.7*,0.131*
Cc1sc2ncnc(N3CCN(S(=O)(=O)c4ccc(C(C)(C)C)cc4)CC3)c2c1C,.,.,.,i,.,.,.,.,.,.,.
CN1\C(=C/C=C/C=C/C=[N+](C)C)C(C)(C)c2ccccc21,i,16*,-52.8,-12.9*,-12.8*,-8.35*,58.0%*,76.5%*,57.5%*,155.0*,0.085*
COc1ccc(OC)c(NC(=O)NNC(=O)COc2ccc(-c3ccccc3)cc2)c1,i,i,-11.9,i,0.48,i,.,.,.,.,.
CC(C)CN1C(=S)SC(C)(C)C1n1oc(=O)n(-c2ccccc2)c1=O (configuration not stated),i,i,-0.5,i,-0.61,i,i,i,i,.,.
COc1ccc(C)cc1-n1nnnc1SCC(=O)NC1CCCC1,.,.,.,i,.,.,.,.,.,.,.
